Experiments:
[1] = Positive allosteric modulation of mGlu2 receptor in CHO cell membranes preincubated for 30 mins in presence of 4 uM glutamate followed by [35S]GTPgammaS addition and measured after 30 mins by scintillation counting analysis; design: species or system Cricetulus griseus
Summary of the method: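 No absolute EC50 was given where the concentration–response curve reached no clear upper plateau.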

CHO [2] = assay: Positive allosteric modulation of mGlu2 receptor in CHO cell membranes preincubated for 30 mins in presence of 4 uM glutamate followed by [35S]GTPgammaS addition and measured after 30 mins by scintillation counting analysis relative to control; details: Cricetulus griseus
Summary of the method: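 EMAX is the % response, given as the median of at least two experiments with standard deviation.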

CHO [3] = assay: Positive allosteric modulation of mGlu2 receptor in CHO cell membranes at 1 uM preincubated for 30 mins in presence of 4 uM glutamate followed by [35S]GTPgammaS addition and measured after 30 mins by scintillation counting analysis; details: Cricetulus griseus
[4] = Brain to plasma permeability coefficient, Kp in Sprague-Dawley rat at 30 mg/kg, po after 2 hrs; assay type: ADME, organism-based
Summary of the method: (§1)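 Single oral dose to male Sprague–Dawley rats (n = 1), given as a suspension in 20% HP-β-CD at pH 7, at 10 or 30 mg/kg. Plasma (ng/mL) and brain (ng/g) levels were taken at 2 and 4 h. Kp is the brain/plasma partition coefficient at 2 h.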

[5] = Stability in human liver microsomes assessed as percentage of compound metabolized at 5 uM after 15 mins; assay type: ADME, Microsome; details: for metabolised at 0.25 h, 5 µM: liver microsomes, read-out: Drug metabolism
[6] = Stability in rat liver microsomes assessed as percentage of compound metabolized at 5 uM after 15 mins; assay type: ADME, Microsome; details: for metabolised at 0.25 h, 5 µM: liver microsomes, read-out: Drug metabolism
[7] = Drug level in Sprague-Dawley rat plasma at 30 mg/kg, po after 2 hrs; assay type: ADME, organism-based; summary of the method: as §1
[8] = Drug level in Sprague-Dawley rat plasma at 30 mg/kg, po after 4 hrs; assay type: ADME, organism-based; summary of the method: as §1
[9] = Drug concentration in Sprague-Dawley rat brain at 30 mg/kg, po after 2 hrs; assay type: ADME, organism-based; details: read-out: Drug uptake; summary of the method: as §1
[10] = Drug concentration in Sprague-Dawley rat brain at 30 mg/kg, po after 4 hrs; assay type: ADME, organism-based; details: read-out: Drug uptake; summary of the method: as §1
MDR1 [11] = assay: Efflux ratio of permeability in pig LLC-PK1 cells transfected with MDR1; assay type: ADME, cell-based, Sus scrofa
MDR1 [12] = assay: Permeability in pig LLC-PK1 cells transfected with MDR1 gene; assay type: ADME, cell-based, Sus scrofa; details: read-out: permeability
[13] = Brain to plasma permeability coefficient, Kp in Sprague-Dawley rat at 10 mg/kg, po after 2 hrs; assay type: ADME, organism-based; summary of the method: as §1
[14] = Drug level in Sprague-Dawley rat plasma at 10 mg/kg, po after 2 hrs; assay type: ADME, organism-based; summary of the method: as §1
[15] = Drug level in Sprague-Dawley rat plasma at 10 mg/kg, po after 4 hrs; assay type: ADME, organism-based; summary of the method: as §1
[16] = Drug concentration in Sprague-Dawley rat brain at 10 mg/kg, po after 2 hrs; assay type: ADME, organism-based; details: read-out: Drug uptake; summary of the method: as §1
[17] = Drug concentration in Sprague-Dawley rat brain at 10 mg/kg, po after 4 hrs; assay type: ADME, organism-based; details: for concentration at 4 h: Sprague-Dawley, brain, read-out: Drug uptake; summary of the method: as §1
[18] = biological target: Adenosine receptor A2b (Homo sapiens) (UniProt P29275); assay: Displacement of radioligand from human adenosine A2B receptor
Sequence of Adenosine receptor A2b (Homo sapiens) (P29275 whole entry, looked up): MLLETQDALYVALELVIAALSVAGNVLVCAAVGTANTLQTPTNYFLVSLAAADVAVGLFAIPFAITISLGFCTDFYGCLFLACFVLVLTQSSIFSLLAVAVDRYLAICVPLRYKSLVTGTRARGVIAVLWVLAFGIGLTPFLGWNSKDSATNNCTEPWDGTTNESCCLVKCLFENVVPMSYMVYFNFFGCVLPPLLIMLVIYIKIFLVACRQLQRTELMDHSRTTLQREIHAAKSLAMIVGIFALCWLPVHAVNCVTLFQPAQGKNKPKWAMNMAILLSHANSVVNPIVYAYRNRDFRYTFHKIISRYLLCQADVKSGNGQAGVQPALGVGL

[19] = microsomes, 0.25 h, 5 µM, BLD = below limit of detection

SMILES | EC50 [1] [µM] | metabolised at 0.25 h, 5 µM [5] [%] | metabolised at 0.25 h, 5 µM [6] [%] | Emax (CHO [2]) [%] | Activity (CHO [3]) [%] | further results
CCOc1cc(N2CC(n3c(=O)[nH]c4ccccc43)C2)ncc1Cl | 0.27 | 15 | 46 | 259 | – | Kp at 2 h [4]: 0.36; concentration at 2 h [7]: 5770 ng/mL; concentration at 4 h [8]: 5780 ng/mL; concentration at 2 h [9]: 2050 ng/g; concentration at 4 h [10]: 2370 ng/g; efflux ratio (MDR1 [11]): 1.18; Papp (MDR1 [12]): 13 ×10⁻⁶ cm/s
CCNc1cc(N2CC(n3c(=O)[nH]c4ccccc43)C2)ncc1Cl | 0.12 | 27 | 88 | 381 | – | –
CCNc1cc(N2CC(n3c(=O)[nH]c4ccccc43)C2)nnc1Cl | 0.28 | 0 | 23 | 291 | – | Kp at 2 h [4]: 0.03; concentration at 2 h [7]: 1480 ng/mL; concentration at 4 h [8]: 842 ng/mL; concentration at 2 h [9]: 48 ng/g; concentration at 4 h [10]: 31 ng/g
O=C1Nc2ccc(Cl)cc2C12CCN(c1ccc(Cl)nn1)CC2 | 1 | 8 | 76 | 187 | 80 | –
CCNc1cc(N2CCC3(CC2)C(=O)Nc2ccc(Br)cc23)nnc1Cl | 0.24 | 8 | 65 | 394 | 263 | –
O=C1Nc2cc(Br)ccc2C12CCN(c1ccc(Cl)nn1)CC2 | – | – | – | 183 | 76 | –
CCOc1nc(N2CC(n3c(=O)[nH]c4cc(C(F)(F)F)ccc43)C2)ncc1Cl | 0.15 | – | – | 220 | – | Drug metabolism [5, 19]: Bld; Drug metabolism [6, 19]: Bld
CCOc1cc(N2CCC3(CC2)C(=O)Nc2ccc(Br)cc23)nnc1C(F)(F)F | 0.13 | 9 | 43 | 216 | 160 | Kp at 2 h [13]: 1.4; concentration at 2 h [14]: 260 ng/mL; concentration at 4 h [15]: 220 ng/mL; concentration at 2 h [16]: 310 ng/g; concentration at 4 h [17]: 290 ng/g; IC50 [18]: 0.79 µM
Cc1ccc(N2CCC3(CC2)C(=O)Nc2ccc(Br)cc23)nn1 | – | 17 | 69 | 228 | 36 | –
CCOc1ccc(N2CCC3(CC2)C(=O)Nc2ccc(Br)cc23)nn1 | > 10 | 7 | 31 | 52 | 5 | –
CCNc1cc(N2CC(n3c(=O)[nH]c4ccc(Br)cc43)C2)nnc1Cl | 0.23 | 9 | 26 | 241 | – | Kp at 2 h [13]: 0.07; concentration at 2 h [14]: 254 ng/mL; concentration at 4 h [15]: 416 ng/mL; concentration at 2 h [16]: 18 ng/g; concentration at 4 h [17]: 18 ng/g
CCOc1cc(N2CC(n3c(=O)[nH]c4cc(C(F)(F)F)ccc43)C2)ncc1Cl | 0.08 | 4 | 12 | 218 | – | Kp at 2 h [4]: 0.14; concentration at 2 h [7]: 2660 ng/mL; concentration at 4 h [8]: 5090 ng/mL; concentration at 2 h [9]: 371 ng/g; concentration at 4 h [10]: 996 ng/g; efflux ratio (MDR1 [11]): 1.24; Papp (MDR1 [12]): 9 ×10⁻⁶ cm/s
O=C1Nc2cccc(Br)c2C12CCN(c1ccc(Cl)nn1)CC2 | – | – | – | 108 | 31 | –
CC(C)(C)OC(=O)N1CCC2(CC1)C(=O)Nc1ccc(Br)cc12 | 10 | – | – | 120 | – | –
O=C1Nc2ccc(Br)cc2C12CCN(c1cccnn1)CC2 | – | – | – | 141 | 7 | –
CCOc1cc(N2CCC3(CC2)C(=O)Nc2ccc(Br)cc23)nnc1Cl | 0.21 | 11 | 58 | 380 | 203 | Kp at 2 h [13]: 0.37; concentration at 2 h [14]: 49 ng/mL; concentration at 4 h [15]: 17 ng/mL; concentration at 2 h [16]: 18 ng/g; Drug uptake ([17]; in vivo, 4 h, BLD = below limit of detection): Bld

Now from value to molecule, other results behind:

EC50 [1] [µM] | metabolised at 0.25 h, 5 µM [5] [%] | metabolised at 0.25 h, 5 µM [6] [%] | SMILES | Emax (CHO [2]) [%] | Activity (CHO [3]) [%] | further results
3.09 | – | – | O=C1Nc2c(Br)cccc2C12CCN(c1ccc(Cl)nn1)CC2 | 65 | 9 | –
0.63 | 45 | 100 | O=C1Nc2ccc(C3CC3)cc2C12CCN(c1ccc(Cl)nn1)CC2 | 169 | 105 | –
0.4 | 4 | 20 | O=C1Nc2ccc(Br)cc2C12CCN(c1ccc(C(F)(F)F)nn1)CC2 | 53 | 46 | –
2.29 | – | – | FC(F)(F)c1cccc(C2CCN(c3ccc(Cl)nn3)CC2)c1 | 128 | – | –
– | 11 | 57 | O=C1Nc2ccc(F)cc2C12CCN(c1ccc(Cl)nn1)CC2 | 184 | 31 | –
1.02 | 8 | 25 | O=C1Nc2ccc(Br)cc2C12CCN(c1ccc(Cl)nn1)CC2 | 232 | 100 | –
– | 45 | 95 | O=C1Nc2ccccc2C12CCN(c1ccc(Cl)nn1)CC2 | 217 | 24 | –

From ChEMBL document CHEMBL4342481, “Spiro-oxindole Piperidines and 3-(Azetidin-3-yl)-1H-benzimidazol-2-ones as mGlu2 Receptor PAMs” (ACS Med Chem Lett, 2020)
